ChEMBL document CHEMBL1149410, “Discovery of a potent phenolic N1-benzylidene-pyridinecarboxamidrazone selective against Gram-positive bacteria” (Bioorg Med Chem Lett, 2006)
In brackets after ≈: the same amount, converted by molar mass. Activity calls are given as the source filed them. The rule behind the calls is not given here.

Legend:
[1] = system: Mycolicibacterium fortuitum; assay: Antibacterial activity against Mycobacterium fortuitum; assay type: functional, organism-based
How it was run: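 The Mycobacterium fortuitum reference strain NCTC 10394 was screened for a zone of inhibition on Columbia agar supplemented with horse blood. Compounds were also screened at a single concentration in Middlebrook 7H9 broth with glycerol and ADC enrichment. The MIC was determined in broth when a zone or single-concentration activity was seen.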

Staphylococcus aureus [2] = assay: Antibacterial activity against 10 clinical isolate methicillin-resistant strains of Staphylococcus aureus; assay type: functional
How it was run: (§1)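 Agar dilution MIC on Mueller–Hinton agar. Bacteria were spotted with a multipoint inoculator and plates incubated at 37 °C for 18 h. MIC was taken as the lowest concentration inhibiting growth. The panels covered clinical MRSA isolates, methicillin-sensitive S. aureus, enterococci, Gram-negative bacteria and vancomycin-resistant enterococci.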

[3] = system: Staphylococcus haemolyticus; assay: Antibacterial activity against clinical isolate of Staphylococcus haemolyticus; assay type: functional
How it was run: (§2)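 Agar dilution MIC on Mueller–Hinton agar, with a multipoint inoculator spotting the organisms. The MIC was the lowest concentration that inhibited growth after 18 h at 37 °C.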

Escherichia coli [4] = assay: Antibacterial activity against Escherichia coli W3110 R-; assay type: functional; how it was run: as §1
Escherichia coli [5] = assay: Antibacterial activity against Escherichia coli W3110 R+; assay type: functional; how it was run: as §1
Klebsiella pneumoniae = assay: Antibacterial activity against Klebsiella pneumoniae 327; assay type: functional; how it was run: as §1
Staphylococcus aureus [6] = assay: Antibacterial activity against methicillin-sensitive Staphylococcus aureus NCTC 6571; assay type: functional; how it was run: as §1
Staphylococcus aureus [7] = assay: Antibacterial activity against methicillin-sensitive Staphylococcus aureus NCTC 10788; assay type: functional; how it was run: as §1
Staphylococcus aureus [8] = assay: Antibacterial activity against methicillin-sensitive Staphylococcus aureus Cowan 1; assay type: functional; how it was run: as §1
Enterococcus faecium [9] = assay: Antibacterial activity against Enterococcus faecium ACTCC 10541; assay type: functional; how it was run: as §2
Enterococcus faecium [10] = assay: Antibacterial activity against Enterococcus faecium NCTC 7171; assay type: functional; how it was run: as §2
Enterococcus faecalis [11] = assay: Antibacterial activity against Enterococcus faecalis NCTC 5957; assay type: functional; how it was run: as §2
Enterococcus faecalis [12] = assay: Antibacterial activity against Enterococcus faecalis isolate 1; assay type: functional; how it was run: as §2
Serratia marcescens = assay: Antibacterial activity against Serratia marcescens 4444; assay type: functional; how it was run: as §1
Pseudomonas aeruginosa = assay: Antibacterial activity against Pseudomonas aeruginosa NCTC 6749; assay type: functional; how it was run: as §1
[13] = system: Stenotrophomonas maltophilia; assay: Antibacterial activity against Stenotrophomonas maltophilia NCTC 10257; assay type: functional; how it was run: as §1
Enterobacter cloacae = assay: Antibacterial activity against Enterobacter cloacae NCTC 11582; assay type: functional; how it was run: as §1
[14] = system: Bordetella bronchiseptica; assay: Antibacterial activity against Bordetella bronchiseptica NCTC 8344; assay type: functional; how it was run: as §1
Enterococcus [15] = assay: Antibacterial activity against vancomycin-resistant Enterococcus 3001562; assay type: functional; how it was run: as §1
Enterococcus [16] = assay: Antibacterial activity against vancomycin-resistant Enterococcus 3002043; assay type: functional; how it was run: as §1
Enterococcus [17] = assay: Antibacterial activity against vancomycin-resistant Enterococcus 3002066; assay type: functional; how it was run: as §1
Enterococcus [18] = assay: Antibacterial activity against vancomycin-resistant Enterococcus 3005323; assay type: functional; how it was run: as §1
Enterococcus [19] = assay: Antibacterial activity against vancomycin-resistant Enterococcus 3005426; assay type: functional; how it was run: as §1
Enterococcus [20] = assay: Antibacterial activity against vancomycin-resistant Enterococcus 3005353; assay type: functional; how it was run: as §1
Enterococcus [21] = assay: Antibacterial activity against vancomycin-resistant Enterococcus 3102095; assay type: functional; how it was run: as §1
Enterococcus faecalis [22] = assay: Antibacterial activity against Enterococcus faecalis isolate 2; assay type: functional; how it was run: as §1
Enterococcus faecalis [23] = assay: Antibacterial activity against Enterococcus faecalis isolate 3; assay type: functional; how it was run: as §1
Enterococcus faecalis [24] = assay: Antibacterial activity against Enterococcus faecalis isolate 4; assay type: functional; how it was run: as §2
Enterococcus faecalis [25] = assay: Antibacterial activity against Enterococcus faecalis isolate 5; assay type: functional; how it was run: as §2
PBMC [26] = assay: Toxicity towards human mononuclear leucocytes at 1 mM; assay type: cell-based; conditions: 1000 µM
How it was run: (§3)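 Human mononuclear leucocytes were exposed to compound for 1 h, then held in compound-free medium for 18 h. Cell death was scored by trypan blue exclusion and reported as % leucocyte death. The test concentration was 1 mM, or 0.5 mM where solubility limited it.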

[27] = system: Mycobacterium tuberculosis; assay: Antibacterial activity against Mycobacterium tuberculosis H37Rv at 6.25 ug/ml; assay type: functional
How it was run: (§4)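 Inhibition of M. tuberculosis H37Rv (ATCC 27294) growth was tested in BACTEC 12B medium. Percent inhibition was recorded at a fixed concentration, and MIC was also determined.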

PBMC [28] = assay: Toxicity towards human mononuclear leucocytes at 0.5 mM; assay type: cell-based; conditions: 500 µM; how it was run: as §3
[29] = system: Mycobacterium tuberculosis; assay: Antibacterial activity against Mycobacterium tuberculosis H37Rv; assay type: functional; how it was run: as §4

N/C(=N\N=C\c1c(O)cc(O)cc1O)c1ccncc1
Activity [1]: inactive
MIC (Staphylococcus aureus [2]): inactive

N/C(=N\N=C\c1ccc(O)c(O)c1)c1ccncc1
Activity [1]: inactive
MIC (Staphylococcus aureus [2]): inactive

COc1cc([N+](=O)[O-])cc(/C=N/N=C(\N)c2ccncc2)c1O
Activity [1]: inactive
MIC (Staphylococcus aureus [2]): inactive

CC(=O)Oc1c(/C=N/N=C(\N)c2ccncc2)cc(C(C)(C)C)cc1C(C)(C)C
Activity [1]: inactive
MIC (Staphylococcus aureus [2]): 4 µg/mL (≈ 10.1 µM)

CN[C@H](CC(C)C)C(=O)N[C@H]1C(=O)N[C@@H](CC(N)=O)C(=O)N[C@H]2C(=O)N[C@H]3C(=O)N[C@H](C(=O)N[C@H](C(=O)O)c4cc(O)cc(O)c4-c4cc3ccc4O)[C@H](O)c3ccc(c(Cl)c3)Oc3cc2cc(c3O[C@@H]2O[C@H](CO)[C@@H](O)[C@H](O)[C@H]2O[C@H]2C[C@](C)(N)[C@H](O)[C@H](C)O2)Oc2ccc(cc2Cl)[C@H]1O [VANCOMYCIN]
MIC [3]: 8 µg/mL (≈ 5.52 µM)
MIC (Escherichia coli [4]): > 16 µg/mL
MIC (Escherichia coli [5]): > 16 µg/mL
MIC (Klebsiella pneumoniae): > 16 µg/mL
MIC (Staphylococcus aureus [6]): 0.12 µg/mL (≈ 0.0828 µM)
MIC (Staphylococcus aureus [7]): 0.25 µg/mL (≈ 0.173 µM)
MIC (Staphylococcus aureus [8]): 0.12 µg/mL (≈ 0.0828 µM)
MIC (Enterococcus faecium [9]): 0.12 µg/mL (≈ 0.0828 µM)
MIC (Enterococcus faecium [10]): 0.12 µg/mL (≈ 0.0828 µM)
MIC (Enterococcus faecalis [11]): 0.25 µg/mL (≈ 0.173 µM)
MIC (Enterococcus faecalis [12]): 0.12 µg/mL (≈ 0.0828 µM)
MIC (Serratia marcescens): > 16 µg/mL
MIC (Pseudomonas aeruginosa): > 16 µg/mL
MIC [13]: > 16 µg/mL
MIC (Enterobacter cloacae): > 16 µg/mL
MIC [14]: > 16 µg/mL
MIC (Enterococcus [15]): 4 µg/mL (≈ 2.76 µM)
MIC (Enterococcus [16]): 4 µg/mL (≈ 2.76 µM)
MIC (Enterococcus [17]): 4 µg/mL (≈ 2.76 µM)
MIC (Enterococcus [18]): > 16 µg/mL
MIC (Enterococcus [19]): 4 µg/mL (≈ 2.76 µM)
MIC (Enterococcus [20]): > 16 µg/mL
MIC (Enterococcus [21]): > 16 µg/mL
MIC (Staphylococcus aureus [2]): 0.05 µg/mL (≈ 0.0345 µM)
MIC (Enterococcus faecalis [22]): 0.25 µg/mL (≈ 0.173 µM)
MIC (Enterococcus faecalis [23]): 0.25 µg/mL (≈ 0.173 µM)
MIC (Enterococcus faecalis [24]): 16 µg/mL (≈ 11 µM)
MIC (Enterococcus faecalis [25]): 2 µg/mL (≈ 1.38 µM)

CC(C)(C)c1cc(/C=N/N=C(\N)c2cccnc2)c(O)c(C(C)(C)C)c1
Activity [1]: inactive
MIC (Staphylococcus aureus [2]): inactive

N/C(=N\N=C\c1cc(O)c(O)cc1O)c1ccncc1
Activity [1]: inactive
MIC (Staphylococcus aureus [2]): 20 µg/mL (≈ 73.5 µM)

N/C(=N\N=C\c1cc(I)cc(I)c1O)c1ccncc1
MIC (Staphylococcus aureus [2]): 10 µg/mL (≈ 20.3 µM)

N/C(=N\N=C\c1ccccc1O)c1ccncc1
Activity (PBMC [26]): 11.7%
MIC (Staphylococcus aureus [2]): inactive

NNC(=O)c1ccncc1 [ISONIAZID]
Activity (PBMC [26]): 12.4%

N/C(=N\N=C\c1cc([N+](=O)[O-])cc(Br)c1O)c1ccncc1
MIC (Staphylococcus aureus [2]): inactive

CC(C)(C)c1cc(/C=N/N=C(\N)c2ccncc2)cc(C(C)(C)C)c1O
MIC [3]: inactive
MIC (Escherichia coli [4]): inactive
MIC (Escherichia coli [5]): inactive
MIC (Klebsiella pneumoniae): inactive
inhibition at 6.25 µg/mL [27]: 75%
Activity [1]: inactive
MIC (Staphylococcus aureus [6]): > 256 µg/mL
MIC (Staphylococcus aureus [7]): inactive
MIC (Staphylococcus aureus [8]): inactive
MIC (Enterococcus faecium [9]): inactive
MIC (Enterococcus faecium [10]): inactive
MIC (Enterococcus faecalis [11]): inactive
MIC (Enterococcus faecalis [12]): inactive
MIC (Serratia marcescens): inactive
MIC (Pseudomonas aeruginosa): inactive
MIC [13]: inactive
MIC (Enterobacter cloacae): inactive
MIC [14]: inactive
MIC (Staphylococcus aureus [2]): > 256 µg/mL

CC(C)(C)c1cc(/C=N/N=C(\N)c2cnccn2)c(O)c(C(C)(C)C)c1
Activity [1]: inactive
MIC (Staphylococcus aureus [2]): inactive

CC(C)(C)c1cc(/C=N/N=C(\N)c2ccncc2)c(O)c(C(C)(C)C)c1
MIC [3]: 2 µg/mL (≈ 5.67 µM)
MIC (Escherichia coli [4]): inactive
MIC (Escherichia coli [5]): inactive
MIC (Klebsiella pneumoniae): inactive
inhibition at 6.25 µg/mL [27]: 100%
Activity [1]: inactive
Activity (PBMC [28]): 100%
MIC (Staphylococcus aureus [6]): 2 µg/mL (≈ 5.67 µM)
MIC (Staphylococcus aureus [7]): 2 µg/mL (≈ 5.67 µM)
MIC (Staphylococcus aureus [8]): 2 µg/mL (≈ 5.67 µM)
MIC (Enterococcus faecium [9]): 2 µg/mL (≈ 5.67 µM)
MIC (Enterococcus faecium [10]): 2 µg/mL (≈ 5.67 µM)
MIC (Enterococcus faecalis [11]): 2 µg/mL (≈ 5.67 µM)
MIC (Enterococcus faecalis [12]): 2 µg/mL (≈ 5.67 µM)
MIC (Serratia marcescens): inactive
MIC (Pseudomonas aeruginosa): inactive
MIC [13]: inactive
MIC (Enterobacter cloacae): inactive
MIC [14]: inactive
MIC (Enterococcus [15]): 2 µg/mL (≈ 5.67 µM)
MIC (Enterococcus [16]): 2 µg/mL (≈ 5.67 µM)
MIC (Enterococcus [17]): 2 µg/mL (≈ 5.67 µM)
MIC (Enterococcus [18]): 2 µg/mL (≈ 5.67 µM)
MIC (Enterococcus [19]): 2 µg/mL (≈ 5.67 µM)
MIC (Enterococcus [20]): 2 µg/mL (≈ 5.67 µM)
MIC (Enterococcus [21]): 2 µg/mL (≈ 5.67 µM)
MIC [29]: 6.25 µg/mL (≈ 17.7 µM)
MIC (Staphylococcus aureus [2]): 2 µg/mL (≈ 5.67 µM)
MIC (Enterococcus faecalis [22]): 2 µg/mL (≈ 5.67 µM)
MIC (Enterococcus faecalis [23]): 4 µg/mL (≈ 11.3 µM)
MIC (Enterococcus faecalis [24]): 2 µg/mL (≈ 5.67 µM)
MIC (Enterococcus faecalis [25]): 2 µg/mL (≈ 5.67 µM)

N/C(=N\N=C\c1ccc(O)c(O)c1O)c1ccncc1
Activity [1]: inactive
MIC (Staphylococcus aureus [2]): 30 µg/mL (≈ 110 µM)

COc1c(/C=N/N=C(\N)c2ccncc2)cc(C(C)(C)C)cc1C(C)(C)C
MIC (Staphylococcus aureus [2]): inactive

COc1ccc(/C=N/N=C(\N)c2ccncc2)c(O)c1
Activity [1]: inactive
MIC (Staphylococcus aureus [2]): inactive

CC(C)(C)c1cc(/C=N/N=C(\N)c2ccc3ccccc3n2)c(O)c(C(C)(C)C)c1
Activity [1]: inactive
MIC (Staphylococcus aureus [2]): inactive

N/C(=N\N=C\c1cc([N+](=O)[O-])ccc1O)c1ccncc1
Activity [1]: inactive
MIC (Staphylococcus aureus [2]): 20 µg/mL (≈ 70.1 µM)

N/C(=N\N=C\c1cccc(O)c1O)c1ccncc1
Activity [1]: inactive
MIC (Staphylococcus aureus [2]): inactive

N/C(=N\N=C\c1cc(Br)cc([N+](=O)[O-])c1O)c1ccncc1
Activity [1]: inactive
MIC (Staphylococcus aureus [2]): inactive

Cc1cc(C)c(O)c(/C=N/N=C(\N)c2ccncc2)c1
MIC (Staphylococcus aureus [2]): inactive

CC(C)(C)c1cc(C=O)c(O)c(C(C)(C)C)c1
Activity (PBMC [26]): 32.7%

N/N=C(/N)c1ccncc1
Activity (PBMC [26]): 13.8%

COc1cccc(/C=N/N=C(\N)c2ccncc2)c1O
Activity [1]: inactive
MIC (Staphylococcus aureus [2]): inactive

CC(C)(C)c1cc(/C=N/N=C(\N)c2ccccn2)c(O)c(C(C)(C)C)c1
Activity [1]: inactive
MIC (Staphylococcus aureus [2]): inactive
